Data taken from ChEMBL document CHEMBL4007470, “Discovery of a 2'-fluoro-2'-C-methyl C-nucleotide HCV polymerase inhibitor and a phosphoramidate prodrug with favorable properties” (Bioorg Med Chem Lett, 2017).
pEC50: −log10 of the molar value.

Assays:
[1] = Permeability of the compound from basolateral to apical side in human Caco2 cells at 10 uM; format: ADME, cell-based, Caco-2; details: caco-2, 10 µM, 10 µM
In short: (§1)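 Caco-2 permeability at 10 μM compound, measured in apical-to-basolateral and basolateral-to-apical directions.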

Hepatitis C virus [2] = experiment: Antiviral activity against HCV genotype 1b infected in human HuH7 cells by luciferase reporter gene assay; format: functional, cell-based, Hepacivirus hominis
In short: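 Luciferase-reporter genotype 1b subgenomic replicon in Huh-7 cells; EC50 is concentration giving 50% inhibition. Values are averages of at least three repeats.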

[3] = Permeability of the compound from apical to basolateral side in human Caco2 cells at 10 uM; format: ADME, cell-based, Caco-2; details: caco-2, 10 µM, 10 µM; in short: as §1
[4] = Half life in hamster intestinal S9 fractions at 2 uM by LC-MS/MS analysis; format: ADME, Intestine; details: cricetinae, s9, 2 µM; 2 µM
Hepatitis C virus [5] = experiment: Antiviral activity against HCV genotype 4a infected in human HuH7 cells by luciferase reporter gene assay; format: functional, cell-based, Hepacivirus hominis
Liver = experiment: Hepatic extraction in human liver S9 fractions at 2 uM by LC-MS/MS analysis; format: ADME; details: s9, 2 µM, 2 µM
In short: (§2)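 Compound at 2 μM incubated with S9 fractions at 37 °C for 90 min with NADPH and UDPGA. Quenched with aqueous acetonitrile/methanol containing internal standard and analysed by LC-MS/MS. Half-life from an exponential fit assuming first-order kinetics. Hepatic extraction predicted from half-life using the well-stirred model.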

Hepatitis C virus [6] = experiment: Antiviral activity against HCV genotype 1a infected in human HuH7 cells by luciferase reporter gene assay; format: functional, cell-based, Hepacivirus hominis, subtype 1a
[7] = Hepatic extraction in hamster liver S9 fractions at 2 uM by LC-MS/MS analysis; format: ADME; details: cricetinae, s9, 2 µM; 2 µM; in short: as §2
Plasma = experiment: Half life in human plasma at 2 uM by LC-MS/MS analysis; format: ADME, cell-free; details: 2 µM
In short: (§3)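 Compound at 2 μM incubated in plasma at 37 °C for up to 4 h. Aliquots quenched with 9 volumes of acetonitrile containing internal standard, then centrifuged. Supernatant analysed by LC-MS/MS.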

Rhesus monkey = experiment: Toxicity in monkey at 30 mg/kg/day for 28 days; format: organism-based, Macaca mulatta; details: in vivo, 672 h
Rattus norvegicus [8] = species: Rattus norvegicus; experiment: Toxicity in rat assessed as vacuolization in brain treated for 28 days by histopathology; details: in vivo, 672 h
Rattus norvegicus [9] = experiment: Toxicity in rat at 1000 mg/kg/day for 28 days; format: organism-based; details: in vivo, 672 h
[10] = Half life in hamster plasma at 2 uM by LC-MS/MS analysis; format: ADME, cell-free; details: cricetinae, 2 µM; in short: as §3

- permeability [1]: 9.3 ×10⁻⁶ cm/s
- pEC50 (Hepatitis C virus [2]): 5.52
- permeability [3]: 1.7 ×10⁻⁶ cm/s
- t1/2 [4]: 99 min
- pEC50 (Hepatitis C virus [5]): 6.36
- ERH (Liver): 76%
- pEC50 (Hepatitis C virus [6]): 6.10
- ERH [7]: 90%
- t1/2 (Plasma): 546 min
- t1/2 [10]: 218 min
Structure (SMILES): CC(C)OC(=O)C1(NP(=O)(OC[C@H]2O[C@@H](c3cnc4c(N)ncnn34)[C@](C)(F)[C@@H]2O)Oc2ccccc2)CCC1 (stereo in doubt; 53)
- Activity (Rhesus monkey): Non-Toxic
- Activity (Rattus norvegicus [8]): Dose-dependent effect
- Activity (Rattus norvegicus [9]): Non-Toxic
